UPR XBP1 act: adaptive UPR (XBP1) activation; CHO-XBP1 luciferase reporter, IRE1-XBP1 UPR activation, luminescence; percent of tunicamycin response, DMSO as zero; activation, % at 20 µM; 330,000 compounds, 0.33% hits; AID 463104;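 active means versus positive control, 20 µM dose yields 30% or more activation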;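 further: 100% = tunicamycin at 10 µg/mL and 0% = DMSO only wells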
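Assay system: IRE1-XBP1 luciferase reporter CHO line. Input: 1000 cells/well. Buffer or medium: F12 with 10% serum. Doses: 20 µM, 1% DMSO. Times: overnight seeding at 37 °C, 6 h compound treatment at 37 °C. Technique: Steady-Glo luciferase glow luminescence, 10 min after reagent addition.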
CHOP UPR activ: apoptotic UPR (CHOP) activation; CHO-CHOP luciferase reporter, luminescence; percent of tunicamycin response over DMSO baseline; activation, % at 10 µM; 330,000 compounds, 0.34% hits; AID 449763;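 active means at 10 µM dose, activation of 40% or more, normalized to positive control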;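 further: 100% = tunicamycin at 10 µg/mL and 0% = DMSO alone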
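Evaluation: % reporter activation, DMSO baseline versus tunicamycin full activation; System: CHO-CHOP luciferase reporter cell line; Input: 500 cells/well; Incubation: 6 h compound treatment, 37 °C; Measured by: Steady-Glo luciferase luminescence; Dosing: one dose, 10 µM in 0.5% DMSO; Buffer or medium: F12 medium, 10% FBS; Benchmarks: positive tunicamycin 10 µg/mL, negative DMSO alone.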
NOD2-RIPK2 inh: NOD2-RIPK2 protein interaction inhibition | O43353 | CHO BLA complementation NOD2-RIPK2, CCF4 ratio | inhibition, % at 4.98 µM | 360,000 compounds, 0.38% hits; in the data active means inhibition above about 21%;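 further: 0% = vehicle only and 100% = reference blocker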
CHOP inhibitor: blocks CHOP induction under ER stress; AID 2732; 220,000 compounds, 3.8% hits; inhibition, % at 10 µM; CHO-K1 CHOP-promoter luciferase, tunicamycin-induced, 15-18 h;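 active means compounds that reduced the stress-induced luciferase reporter signal by more than about 70% of percent inhibition, limit read from the data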;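 further: 0% = tunicamycin plus vehicle and 100% = wells without tunicamycin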
TLR9-MyD88 inh: blocks human TLR9 binding to MyD88. Q9NR96+Q99836. CHO BLA complementation TLR9-MyD88, CCF4 FRET ratio. inhibition, % at 4.98 µM. 340,000 compounds, 0.21% hits;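 active means inhibition above the mean over all tested compounds plus 3 SD, cut at about 21% in these data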;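 further: 0% = DMSO only wells and 100% = clavulanate BLA inhibitor control wells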
TLR4 MyD88 comp: blocks binding of human TLR4 to MyD88; HeLa CL3-4 TLR4/MyD88 BLA complementation, FRET ratio; inhibition, % at 8.4 µM; O00206+Q99836; 200,000 compounds, 0.18% hits; in the data active means inhibition above about 25%;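 further: 0% = vehicle and 100% = reference inhibitor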
TLR9-MyD88 conf: confirmation of human TLR9-MyD88 binding inhibitors. inhibition, % at 4.98 µM. AID 540250. 680 compounds, 51% hits. CHO TLR9/MyD88 BLA complementation, CCF4 FRET ratio. shares compounds with TLR9-MyD88 inh;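 active means mean inhibition across three repeats above about 21% taken from the earlier screen, limit read from the data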;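 further: blue over green emission ratio reports constitutive TLR9 MyD88 association via BLA complementation; 0% = DMSO vehicle wells and 100% = clavulanate BLA inhibitor wells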
BLA counter-1: beta-lactamase reporter inhibition, counter-screen artifact; shares compounds with TLR9-MyD88 inh; CHO-BLA cells, CCF4 FRET ratio, BLA reporter; inhibition, % at 4.98 µM; 680 compounds, 7% hits;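 active means mean inhibition above a 50% cutoff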;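 further: counterscreen of TLR9-MyD88 hits on CMV-driven BLA in CHO-K1 cells; 0% = DMSO alone and 100% = clavulanate blocking BLA; higher means less blue over green ratio so more BLA blockade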
TLR9 CHO cytotox: counter-screen for TLR9-MyD88 inhibitors: cytotoxicity in CHO cells; AID 588336; inhibition, % at 4.98 µM; luminescence; 680 compounds, 39% hits; shares compounds with TLR9-MyD88 inh; in the data active means inhibition above about 11%
NOD2-RIPK2 conf: NOD2-RIPK2 interaction inhibition confirmed. CHO cells, NOD2-RIPK2 BLA complementation, CCF4 FRET. inhibition, % at 4.98 µM. 1,200 compounds, 70% hits. shares compounds with NOD2-RIPK2 inh. AID 624370;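 active means mean inhibition across replicates above a set limit taken from the earlier primary screen, cut at about 21% in these data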;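 further: 0% = DMSO-only wells and the high end = clavulanate BLA-blocked wells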
BLA counter-2: hits BLA reporter in NOD2-RIPK2 inhibitor counterscreen. inhibition, % at 4.98 µM. CHO BLA reporter, CCF4 FRET ratio. 1,200 compounds, 57% hits. shares compounds with NOD2-RIPK2 inh. AID 624371;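 active means mean inhibition above the low-control mean inhibition plus three low-control SD, cut at about 11% in these data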;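 further: 0% = DMSO only wells and 100% = clavulanate high control wells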
Numbers without * were called inactive; . = no result given. The full list was thinned out, with hits kept by preference.

SMILES	UPR XBP1 act	CHOP UPR activ	NOD2-RIPK2 inh	CHOP inhibitor	TLR9-MyD88 inh	TLR4 MyD88 comp	TLR9-MyD88 conf	BLA counter-1	TLR9 CHO cytotox	NOD2-RIPK2 conf	BLA counter-2
C=C1C(=O)c2sccc2C(c2ccc(OC)c(OC)c2)C1COC(C)=O (configuration not stated)	.	.	95*	.	24*	.	28*	7	97*	92*	13*
Cc1cccc(NC(=O)c2cc(-c3cc(C)ccc3O)n[nH]2)c1	6	6	5	.	6	.	.	.	.	.	.
CSc1ccc(CN2CCC(N3CCC(C(=O)NC4CC4)CC3)CC2)cc1	.	.	3	.	1	.	.	.	.	.	.
COc1cc(/C=C/C(O)=C/C(=O)/C=C/c2ccc(O)cc2)ccc1O	3	1	49*	.	34*	.	25*	22	-1	57*	56*
O=C(Nc1ccc2ccccc2c1)C(C1CC1)n1c(=O)c(-c2cc3ccccc3[nH]2)nc2ccccc21 (configuration not stated)	.	.	45*	.	.	.	.	.	.	41*	66*
Clc1nc(-c2ccccc2)cc(-c2ccc(Br)cc2)n1	4	1	-8	.	-11	-1	.	.	.	.	.
C/C(=N\NC(=O)c1c[nH]c2ccccc12)c1ccccn1	-1	-2	-2	59	1	-16	.	.	.	.	.
CC(=O)Nc1ccc(NC(=O)c2nc(S(=O)(=O)Cc3ccccc3)ncc2Cl)cc1	-10	-10	51*	.	34*	.	36*	30	95*	50*	34*
O=[N+]([O-])c1ccc(N/N=C/C=C/c2ccco2)cc1	5	5	55*	.	40*	.	37*	39	-3	63*	68*
CCC1CCCCN1S(=O)(=O)c1ccc(NC(=O)c2nc(S(C)(=O)=O)ncc2Cl)cc1 (configuration not stated)	-8	-11	96*	.	53*	.	47*	31	98*	94*	48*
Cc1c(Br)c([N+](=O)[O-])nn1CCCC(=O)Nc1sc2c(c1C#N)CCC2	-3	-1	-1	9	1	1	.	.	.	.	.
O=C(NCc1ccccc1)c1nc(S(=O)(=O)Cc2ccccc2)ncc1Cl	-11	105*	53*	.	1	.	.	.	.	54*	14*
COc1ccc(NC(=O)C2CCC(=O)N2C(=O)OCc2ccccc2)cc1 (configuration not stated)	-4	1	-5	.	6	.	.	.	.	.	.
O=C(c1ccccc1)N1CCN(CC(O)COCC2CC=CCC2)CC1 (configuration not stated)	2	-2	-2	4	-7	10	.	.	.	.	.
O=C(Cn1sc2ccccc2c1=O)Nc1ccc(Br)cc1	.	.	28*	.	31*	.	17	0	81*	34*	6
CCN(CC)C(=O)C1=C(C)N(Cc2ccccc2)C(=O)C(CC(=O)NCCCCc2ccccc2)C1 (configuration not stated)	.	.	6	.	12	.	.	.	.	.	.
Cc1nc2ccc(C(=O)N(C)Cc3ccco3)cn2c1N(C)C(=O)CCc1ccccc1	.	.	2	.	.	.	.	.	.	.	.
N#CCCN(Cc1ccccc1)C(CCc1ccccc1)C(=O)NC1CCCCC1 (configuration not stated)	.	.	-7	.	.	.	.	.	.	.	.
CC(=O)Oc1c(-c2ccc(Br)o2)oc2ccccc2c1=O	-1	1	25*	.	27*	.	17	16	-2	35*	34*

From PubChem BioAssay
